The text below walks through data of ChEMBL document CHEMBL1158357, “Synthesis of [1,2,4]triazolo[1,5-a]pyridines of potential PGE2 inhibitory properties” (2009).

Assay [1] deals with Rattus norvegicus. Description: Antiinflammatory activity in Wistar albino rat assessed as inhibition of carrageenan-induced paw edema volume at 50 mg/kg, ip administered 1 hr prior to carrageenan challenge measured after 3 hrs. Particulars: route intraperitoneal. Also noted: scale not given: the % may be the effect or the level left.
Assay [2] deals with Rattus norvegicus. The assay can be described thus: Antiinflammatory activity in Wistar albino rat assessed as inhibition of carrageenan-induced paw edema volume at 50 mg/kg, po administered 1 hr prior to carrageenan challenge measured after 2 hrs. In kind it is functional. On the technique in general: The carrageenan paw model is a standard test of acute inflammation.
For assay [3], the system named is Rattus norvegicus. Description: Antiinflammatory activity in Wistar albino rat assessed as inhibition of carrageenan-induced paw edema volume at 50 mg/kg, ip administered 1 hr prior to carrageenan challenge measured after 2 hrs. Also noted: scale not given: the % may be the effect or the level left. Particulars: route intraperitoneal.
The test system of assay [4] is Rattus norvegicus. Description: Antiinflammatory activity in Wistar albino rat assessed as inhibition of carrageenan-induced paw edema volume at 50 mg/kg, po administered 1 hr prior to carrageenan challenge measured after 4 hrs. Also noted: scale not given: the % may be the effect or the level left.
Assay [5] relates to Rattus norvegicus. The assay can be described thus: Antiinflammatory activity in Wistar albino rat assessed as inhibition of carrageenan-induced paw edema volume at 50 mg/kg, po administered 1 hr prior to carrageenan challenge measured after 4 hrs relative to indomethacin. It counts as functional. On the set-up: scale not given: the % may be the effect or the level left.
The test system of assay [6] is Rattus norvegicus. Description: Antiinflammatory activity in Wistar albino rat assessed as inhibition of carrageenan-induced paw edema volume at 50 mg/kg, ip administered 1 hr prior to carrageenan challenge measured after 4 hrs. Particulars: route intraperitoneal.
The test system of assay [7] is Rattus norvegicus. Description: Antiinflammatory activity against carrageenan-induced inflammation in albino rat air pouch model assessed as PGE2 level at 50 mg/kg, po administered […] before carrageenan challenge measured after 6 hrs. In kind it is functional. In short, it runs like this: (§1)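 Male albino rats (200–250 g), 6 per group. A dorsal air pouch was made with 20 ml air s.c. on day 1, 10 ml two days later and 10 ml on day 5. Next day, rats were dosed orally in saline with a few drops of Tween 80 (controls: sterile saline), then given 2 ml 1% carrageenan in saline into the pouch. Exudate was aspirated 6 h later under ether, stored at -20 °C, and PGE2 measured by ELISA kit.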

In assay [8] the test system is Rattus norvegicus. Description: Antiinflammatory activity in Wistar albino rat assessed as inhibition of carrageenan-induced paw edema volume at 50 mg/kg, po administered 1 hr prior to carrageenan challenge measured after 3 hrs. In kind it is functional.
The test system of assay [9] is Rattus norvegicus. Description: Antiinflammatory activity in Wistar albino rat assessed as inhibition of carrageenan-induced paw edema volume at 50 mg/kg, po administered 1 hr prior to carrageenan challenge measured after 1 hr. In kind it is functional.
Assay [10] relates to Rattus norvegicus. Description: Antiinflammatory activity in Wistar albino rat assessed as inhibition of carrageenan-induced paw edema volume at 50 mg/kg, ip administered 1 hr prior to carrageenan challenge measured after 1 hr. Also noted: scale not given: the % may be the effect or the level left. The conditions noted are these: route intraperitoneal.
Assay [11] relates to Rattus norvegicus. Description: Antiinflammatory activity against carrageenan-induced inflammation in albino rat air pouch model assessed as PGE2 level at 10 mg/kg, po administered […] before carrageenan challenge measured after 6 hrs. In kind it is functional. In short, it runs like this:
as §1

Turning to `Cn1c([S-])n[n+]2c(N)c(C#N)c(-c3ccccc3OCCCOc3ccccc3-c3c(C#N)c(N)[n+]4nc([S-])n(C)c4c3C#N)c(C#N)c12`, the Activity in assay [1] is 41%; in assay [2], 0.257 mL; in assay [3], 22.6%; in assay [4], 75.2%; in assay [5], 110.9%; in assay [6], 0.175 mL. Further, the Activity in assay [7] worked out at 92.17 pg/mL; in [8], 0.307 mL; in assay [9] it was 0.19 mL; in [10] it was 8.2%.

As to `CCn1c([S-])n[n+]2c(N)c(C#N)c(-c3ccccc3OCCOc3ccccc3-c3c(C#N)c(N)[n+]4nc([S-])n(CC)c4c3C#N)c(C#N)c12`, the Activity stood at 40% in assay [1]; 0.232 mL in [2]; 30.1% in [3]; 77.3% in [4]; 114% in assay [5]; 0.16 mL in assay [6]. Further, the Activity in [7] was 87.67 pg/mL; in assay [8], 0.312 mL; in assay [9], 0.188 mL; in assay [10], 9.2%.

Regarding `N#Cc1c(-c2ccc(N3CCCCC3)cc2)c(C#N)c2n(Cc3ccccc3)c([S-])n[n+]2c1N`, the Activity in assay [1] stood at 39.8%; in assay [2] it was 0.325 mL; in assay [3] it was 2.1%; in assay [4], 67.4%; in assay [5], 99.4%; in [6] it was 0.23 mL. Moreover, the Activity in assay [7] amounted to 102.33 pg/mL; in assay [8] it was 0.313 mL; in [9] it was 0.192 mL; in assay [10], 7.2%.

`N#Cc1c(-c2ccc(N3CCOCC3)cc2)c(C#N)c2n(Cc3ccccc3)c([S-])n[n+]2c1N`: the Activity stood at 6.7% in assay [1]; 0.328 mL in assay [2]; 1.2% in assay [3]; 39.3% in assay [4]; 58% in assay [5]; 0.428 mL in [6]. Moreover, the Activity turned out to be 0.485 mL in [8], 0.207 mL in assay [9] and 0% in assay [10].

With `CN1CCN(c2ccc(-c3c(C#N)c(N)[n+]4nc([S-])n(C)c4c3C#N)cc2)CC1`, the Activity in assay [1] stood at 38.1%; in assay [2] it was 0.287 mL; in assay [3], 13.6%; in assay [4], 36.6%; in assay [5] it was 54%; in [6] it was 0.447 mL. Also, the Activity was 0.322 mL in assay [8], 0.172 mL in [9] and 16.9% in assay [10].

Regarding `C=CCn1c([S-])n[n+]2c(N)c(C#N)c(-c3ccc(N4CCOCC4)cc3)c(C#N)c12`, the Activity in assay [1] was 25.6%; in [2], 0.268 mL; in assay [3], 19.3%; in assay [4] it was 60.6%; in [5], 89.4%; in assay [6], 0.278 mL. For the same molecule, the Activity in assay [8] is 0.387 mL; in [9], 0.188 mL; in [10] it was 9.2%.

In the case of `Cn1c([S-])n[n+]2c(N)c(C#N)c(-c3ccccc3OCCOc3ccccc3-c3c(C#N)c(N)[n+]4nc([S-])n(C)c4c3C#N)c(C#N)c12`, the Activity in assay [1] came out at 28.8%; in assay [2], 0.293 mL; in [3], 11.7%; in assay [4], 58.6%; in assay [5], 86.4%; in assay [6], 0.292 mL. The Activity stood at 0.37 mL in assay [8], 0.097 mL in [9] and 53.1% in [10].

Turning to `Cn1c([S-])n[n+]2c(N)c(C#N)c(-c3ccc(N4CCOCC4)cc3)c(C#N)c12`, the Activity in [1] amounted to 41.7%; in assay [2], 0.275 mL; in assay [3], 17.2%; in assay [4], 45.4%; in [5] it was 67%; in assay [6], 0.385 mL. Moreover, the Activity is 0.303 mL in [8], 0.203 mL in assay [9] and 1.9% in assay [10].

Regarding `Cn1c([S-])n[n+]2c(N)c(C#N)c(-c3ccc(N4CCCCC4)cc3)c(C#N)c12`, the Activity worked out at 32.1% in [1]; 0.298 mL in assay [2]; 10.2% in assay [3]; 51.1% in assay [4]; 75.4% in assay [5]; 0.345 mL in assay [6]. The Activity amounted to 0.353 mL in [8], 0.202 mL in [9] and 2.4% in assay [10].

In the case of `CCn1c([S-])n[n+]2c(N)c(C#N)c(-c3ccc(N4CCCCC4)cc3)c(C#N)c12`, the Activity in assay [1] worked out at 55.8%; in assay [2], 0.11 mL; in [3], 66.9%; in assay [4], 61.4%; in [5] it was 90.6%; in assay [6], 0.272 mL. In addition, the Activity in assay [8] was found to be 0.23 mL; in [9], 0.142 mL; in assay [10], 31.4%.

Consider `C=CCn1c([S-])n[n+]2c(N)c(C#N)c(-c3ccc(N4CCCCC4)cc3)c(C#N)c12`, for which the Activity in [1] was 35%; in assay [2], 0.307 mL; in [3], 7.5%; in assay [4], 68.5%; in assay [5], 101%; in assay [6], 0.222 mL. In addition, the Activity in assay [7] came to 94.5 pg/mL; in [8], 0.338 mL; in [9] it was 0.16 mL; in assay [10] it was 22.7%.

As to `CCn1c([S-])n[n+]2c(N)c(C#N)c(-c3ccc(N4CCOCC4)cc3)c(C#N)c12`, the Activity in assay [1] stood at 38.1%; in assay [2], 0.232 mL; in assay [3], 30.1%; in [4], 55%; in assay [5] it was 81.1%; in [6], 0.317 mL. The values for the Activity in assay [8], in assay [9] and in assay [10] were 0.322 mL, 0.118 mL and 43%, respectively.

As for `COc1ccc2c(c1)c(CC(=O)O)c(C)n2C(=O)c1ccc(Cl)cc1` [INDOMETHACIN], the Activity in assay [1] stood at 65.4%; in assay [2], 0.158 mL; in assay [3] it was 52.4%; in [4], 67.8%; in assay [6] it was 0.227 mL; in assay [11] it was 98.33 pg/mL. Further, the Activity came to 0.18 mL in assay [8], 0.09 mL in assay [9] and 56.5% in assay [10].
